Activity calls are given as the source filed them. No cut-off for these calls is given here.

Experiment [1] concerns the target T1, Transcriptional enhancer factor TEF-3 (Homo sapiens, UniProt Q15561). Put plainly: Inhibition of TEAD4 in HEK293 cells assessed as reduction in ANKRD1 mRNA expression at 1 uM measured after 6 hrs by SYBR green dye based RT-PCR analysis relative to control. Type of experiment: cell-based. Put shortly: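 HEK293 cells treated with DMSO or compound for 6 h; ANKRD1 mRNA measured by RT-qPCR relative to the DMSO control.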

Experiment [2] deals with T1, Transcriptional enhancer factor TEF-3. Put plainly: Binding affinity to nonacylated N-terminal His6-tagged human TEAD4 (217 to 434 residues) expressed in Escherichia coli BL21-CodonPlus (DE3)-RIPL cells at 8 equiv after 1 hr by ESI-MS spectrophotometric analysis. In outline:
(§1)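 Whole-protein ESI–MS: 1 μM hTEAD4 incubated 1 h at room temperature with 8 equiv compound in 25 mM HEPES, 150 mM NaCl, pH 6.5; centrifuged, injected via online desalting column to UPLC-MS; masses deconvoluted to detect adducts.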

Experiment [3] has the same target. Put plainly: Binding affinity to acylated N-terminal His6-tagged human TEAD4 (217 to 434 residues) expressed in Escherichia coli BL21-CodonPlus (DE3)-RIPL cells assessed as covalent adduct formation at 8 equiv after 1 hr by ESI-MS spectrophotometric analysis. Put shortly: as §1
Experiment [4] addresses Transcriptional enhancer factor TEF-1 (Homo sapiens, UniProt P28347). Put plainly: Inhibition of CPM binding to nonacylated N-terminal His6/GST-tagged human TEAD1 (209 to 426 residues) expressed in Escherichia coli BL21-CodonPlus (DE3)-RIPL cells preincubated for 10 mins followed by CPM addition and measured after 1 hr by fluorescence assay.
In experiment [5] the target is T1, Transcriptional enhancer factor TEF-3. Put plainly: Binding affinity to nonacylated N-terminal His6-tagged human TEAD4 (217 to 434 residues) expressed in Escherichia coli BL21-CodonPlus (DE3)-RIPL cells assessed as melting temperature at 80 uM after 10 mins by SYPRO orange dye-based differential scanning fluorimetry method (reference value: 41 degreeC). For orientation: DSF heats the sample and reads unfolding from a dye or from intrinsic fluorescence.

For experiment [6], the species on record is Mus musculus. Put plainly: Binding affinity to N-terminal His6/MBP-tagged mouse TEAD4 (209 to 427 residues) Cys360Ala mutant expressed in Escherichia coli BL21-CodonPlus (DE3)-RIPL cells assessed as inhibition of protein-FAM-YAP (50 to 100 residues) interaction preincubated for 10 mins followed by FAM YAP addition and measured after 1 hr by fluorescence assay. Conditions: time 70.0 min. In outline:
(§2)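 FP competition in PBS pH 7.5 with mTEAD4 Cys360Ser or Cys360Ala mutant: serially diluted compound preincubated 10 min at room temperature with protein, then FAM-YAP50–100 added (final 10 nM FAM / 50 nM protein for each mutant); shaken 1 h at room temperature, FP read at Ex/Em 485/535 nm.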

In experiment [7] the target is Transcriptional enhancer factor TEF-3 (Mus musculus) (UniProt Q62296). Put plainly: Binding affinity to nonacylated mouse TEAD4 assessed as line broadening at Phe408 residue at 0.5 mM by 1H-15N HSQC spectra analysis. Put shortly: (§3)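 1H–15N HSQC of 13C/15N-labeled mTEAD4, deacylated with hydroxylamine; spectra with DMSO or compound (0.5 mM) recorded at 37 °C on a 600 MHz cryoprobe instrument in 20 mM HEPES pH 7.3, 150 mM NaCl, 1 mM DTT; spectra overlaid.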
Sequence of Transcriptional enhancer factor TEF-3 (Mus musculus) (Q62296 whole entry): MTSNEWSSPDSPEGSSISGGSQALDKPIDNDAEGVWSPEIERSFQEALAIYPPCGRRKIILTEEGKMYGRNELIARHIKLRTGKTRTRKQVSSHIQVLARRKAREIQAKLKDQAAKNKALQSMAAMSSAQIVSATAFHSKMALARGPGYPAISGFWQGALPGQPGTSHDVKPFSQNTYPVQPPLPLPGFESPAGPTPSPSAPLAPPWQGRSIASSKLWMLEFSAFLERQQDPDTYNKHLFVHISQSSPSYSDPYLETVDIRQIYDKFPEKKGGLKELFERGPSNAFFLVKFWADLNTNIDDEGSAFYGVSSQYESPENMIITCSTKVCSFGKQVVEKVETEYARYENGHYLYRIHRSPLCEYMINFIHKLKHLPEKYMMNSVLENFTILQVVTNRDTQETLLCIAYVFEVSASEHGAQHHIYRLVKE

The target in experiment [8] is T1, Transcriptional enhancer factor TEF-3. Put plainly: Binding affinity to N-terminal His6-tagged human TEAD4 (217 to 434 residues) expressed in Escherichia coli BL21-CodonPlus (DE3)-RIPL cells assessed as inhibition of protein-FAM-YAP (50 to 100 residues) interaction preincubated for 10 mins followed by FAM YAP addition and measured after 1 hr by fluorescence assay. To be noted: time 70.0 min. Put shortly:
(§4)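 FP competition in PBS pH 7.5: serially diluted compound preincubated 10 min at room temperature with TEAD4 protein, then FAM-YAP50–100 added; shaken 1 h at room temperature, FP read at Ex/Em 485/535 nm. Final FAM/protein: nonacylated hTEAD4 2 nM/5 nM; acylated hTEAD4 3 nM/15 nM. Compound stocks 10 mM in DMSO. IC50 from curve fitting.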

Experiment [9] shares this target. Put plainly: Inhibition of FITC-labeled palmitate tracer binding to N-terminal His6-tagged human TEAD4 (217 to 434 residues) expressed in Escherichia coli BL21-CodonPlus (DE3)-RIPL cells preincubated for 10 mins followed by FITC-labeled palmitate tracer addition and measured after 1 hr by fluorescence assay. In outline:
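FP competition in 25 mM HEPES, 150 mM NaCl, pH 6.5: serially diluted compound preincubated 10 min at room temperature with nonacylated hTEAD4, then FITC-palmitate tracer added (final 50 nM protein, 10 nM tracer); shaken 1 h at room temperature, FP at Ex/Em 485/535 nm. Tracer Kd from saturation binding.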

Experiment [10] has the same target. Put plainly: Inhibition of FITC-labeled palmitate tracer binding to N-terminal His6-tagged human TEAD4 (217 to 434 residues) expressed in Escherichia coli BL21-CodonPlus (DE3)-RIPL cells assessed as ratio of Kinact to Ki measured after 1 to 24 hrs by fluorescence assay. Conditions: time hrs 1-24.
The target is the same in experiment [11]. Put plainly: Inhibition of CPM binding to N-terminal His6-tagged human TEAD4 (217 to 434 residues) expressed in Escherichia coli BL21-CodonPlus (DE3)-RIPL cells at 12.5 uM preincubated for 10 mins followed by CPM addition and measured after 1 hr by fluorescence assay relative to control. Conditions: time 70.0 min.
For experiment [12] the target is unchanged. Put plainly: Reversible inhibition of CPM binding to nonacylated N-terminal His6-tagged human TEAD4 (217 to 434 residues) expressed in Escherichia coli BL21-CodonPlus (DE3)-RIPL cells measured after 1 to 24 hrs by fluorescence assay.
The target is the same in experiment [13]. Put plainly: Binding affinity to TEAD4 in human HCT-116 cells assessed as change in melting temperature at 50 uM after 10 mins by […]. Type of experiment: cell-based. In outline: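 CETSA in HCT116 lysates (PBS, 0.04% NP-40, freeze–thaw lysis, 100,000g clearing; 1 mg/mL protein): compound at 50 μM or DMSO for 10 min at room temperature, aliquots heated across a temperature range, recentrifuged 100,000g at 4 °C for 25 min. Soluble TEAD4 detected by immunoblot with anti-TEAD4 antibody; melting temperature from turning point of fitted curves.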

Experiment [14] has the same target. Put plainly: Binding affinity to nonacylated N-terminal His6-tagged human TEAD4 (217 to 434 residues) expressed in Escherichia coli BL21-CodonPlus (DE3)-RIPL cells assessed as inhibition of protein-FAM-YAP (50 to 100 residues) interaction preincubated for 10 mins followed by FAM YAP addition and measured after 1 hr by fluorescence assay. In outline: as §4
The species entered for experiment [15] is Mus musculus. Put plainly: Binding affinity to N-terminal His6-tagged mouse TEAD4 Cys360Ser mutant assessed as inhibition of protein-FAM-YAP (50 to 100 residues) interaction preincubated for 10 mins followed by FAM YAP addition and measured after 1 hr by fluorescence assay. To be noted: time 70.0 min. Put shortly: as §2
The target of experiment [16] is Transcriptional enhancer factor TEF-3 (Mus musculus) (UniProt Q62296). Put plainly: Binding affinity to nonacylated mouse TEAD4 assessed as line broadening at Phe386 residue at 0.5 mM by 1H-15N HSQC spectra analysis. Put shortly:
as §3

Experiment [17] deals with T1, Transcriptional enhancer factor TEF-3. Put plainly: Inhibition of CPM binding to nonacylated N-terminal His6-tagged human TEAD4 (217 to 434 residues) expressed in Escherichia coli BL21-CodonPlus (DE3)-RIPL cells assessed as ratio of Kinact to Ki measured after 1 to 24 hrs by fluorescence assay. Conditions: time hrs 1-24.
For experiment [18] the target is unchanged. Put plainly: Inhibition of CPM binding to N-terminal His6-tagged human TEAD4 (217 to 434 residues) expressed in Escherichia coli BL21-CodonPlus (DE3)-RIPL cells preincubated for 10 mins followed by CPM addition and measured after 1 hr by fluorescence assay. Conditions: read-out: IC50(app).

T1 sequence (Q15561 whole entry): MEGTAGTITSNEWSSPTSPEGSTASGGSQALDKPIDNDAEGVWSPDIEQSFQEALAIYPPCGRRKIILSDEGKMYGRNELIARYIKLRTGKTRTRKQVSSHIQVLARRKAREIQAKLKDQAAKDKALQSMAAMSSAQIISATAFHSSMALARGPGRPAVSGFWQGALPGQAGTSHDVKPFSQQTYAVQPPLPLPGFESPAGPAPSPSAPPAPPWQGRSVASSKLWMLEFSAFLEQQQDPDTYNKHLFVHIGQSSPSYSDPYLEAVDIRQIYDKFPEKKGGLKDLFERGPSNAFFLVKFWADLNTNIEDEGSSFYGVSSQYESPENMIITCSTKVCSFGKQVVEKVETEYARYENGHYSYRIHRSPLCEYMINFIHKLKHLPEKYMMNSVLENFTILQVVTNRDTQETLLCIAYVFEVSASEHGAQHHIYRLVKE
Sequence of Transcriptional enhancer factor TEF-1 (P28347 whole entry, the tested form may be a part): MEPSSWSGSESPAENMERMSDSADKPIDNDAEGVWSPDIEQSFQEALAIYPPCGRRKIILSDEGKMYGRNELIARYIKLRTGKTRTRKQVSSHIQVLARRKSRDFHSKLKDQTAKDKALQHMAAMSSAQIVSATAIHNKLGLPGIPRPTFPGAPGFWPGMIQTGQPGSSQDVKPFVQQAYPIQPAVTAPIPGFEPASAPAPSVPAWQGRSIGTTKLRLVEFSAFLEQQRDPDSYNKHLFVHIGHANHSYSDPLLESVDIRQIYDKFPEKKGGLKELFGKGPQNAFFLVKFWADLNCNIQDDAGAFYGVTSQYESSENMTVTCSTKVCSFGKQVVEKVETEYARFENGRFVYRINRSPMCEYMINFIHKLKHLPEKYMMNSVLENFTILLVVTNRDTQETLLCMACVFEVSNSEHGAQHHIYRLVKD

Turning to `O=c1cc(CO)oc(C(Nc2ccccc2)c2ccccc2)c1O` (stereo not drawn), the inhibition was 90% in experiment [1] and above 50% in experiment [11]. The outcome in [2], in experiment [7] and in experiment [16] was Active. The outcome in experiment [3] was inactive. The IC50 was found to be 2.6 µM in [4], 0.2 µM in [9], 0.07 µM in experiment [14] and 2.3 µM in experiment [18]. In addition, in [5], the Tm was 36 °C. In addition, the inhibition entry (in the experiment filed under Mus musculus [6]; in [8]; in the experiment listed under Mus musculus [15]) was “inactive” each time. Moreover, the Ratio in experiment [10] was 4; in experiment [17], 8.3. For the same molecule, the Ki in experiment [12] came out at 2.6 µM. Further, the shift in melting temperature (ΔTm) in [13] is 3.3 °C.

As usually defined, the inhibition is the percentage by which the read-out fell short of the control. In general, IC50 refers to the midpoint of a concentration-inhibition curve. As a reminder, the Ki is a dissociation constant, usually derived from enzyme kinetics or from competition with a known ligand. By ΔTm is commonly meant the shift of the melting midpoint relative to a reference.

Source of the values: ChEMBL document CHEMBL4665803, “Discovery of Covalent Inhibitors Targeting the Transcriptional Enhanced Associate Domain Central Pocket” (J Med Chem, 2020).
